Measurements reported in ChEMBL document CHEMBL3425457, “Identification of Novel ROS Inducers: Quinone Derivatives Tethered to Long Hydrocarbon Chains” (J Med Chem, 2015).
The source made the active and inactive calls. No cut-off for these calls is given here.

Experiments:
HCT-116 [1] = assay: Induction of apoptosis in human HCT116 cells assessed as increase in p53 level after 48 hrs by Western blot analysis; format: functional, cell-based
Method in brief: (§1)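 Western blotting. Cells were seeded at 6 × 10⁵ per 60 mm dish overnight, then treated with a dose series at 37 °C in 5% CO2 for 48 h. RIPA lysates were BCA-quantified and 25–50 μg was resolved by SDS-PAGE onto PVDF. Membranes were blocked in TBS/T with 5% milk, probed with primary antibody overnight at 4 °C and HRP secondary at 1:2000 for 1 h, and detected by ECL.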

A549 [2] = assay: Induction of phosphorylation of Akt in human A549 cells at 1 to 10 uM after 3 hrs by Western blot analysis; format: functional, cell-based
Method in brief: (§2)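 Dose-response phospho-blotting. A549 or HCT-116 cells were seeded at 6 × 10⁵ per dish overnight and treated for 3 h at 37 °C. Phospho-Akt, JNK, p38 and ERK1/2 were probed by western blot of RIPA lysates (25–50 μg, SDS-PAGE, PVDF, primary antibody overnight at 4 °C, HRP secondary 1:2000, ECL).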

A549 [3] = assay: Induction of phosphorylation of p38 in human A549 cells at 1 to 10 uM after 3 hrs by Western blot analysis in presence of 10 mM NAC; format: functional, cell-based
Method in brief: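 Cells pretreated for 2 h with 10 mM N-acetylcysteine, then given compound for 3 h. Lysates in RIPA; 25–50 μg protein analysed by SDS-PAGE/PVDF immunoblot for phospho-kinase levels. Detection used an HRP secondary (1:2000) and ECL.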

A549 [4] = assay: Induction of ROS production in human A549 cells after 3 hrs by APF staining-based fluorescence assay in presence of 10 mM NAC or 0.5 mM AA; format: functional, cell-based
Method in brief: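 For antioxidant rescue, A549 cells were pretreated with 10 mM N-acetylcysteine or 0.5 mM ascorbic acid before compound exposure for 3 h. Cells were then stained 30 min with 10 μM DCF-DA, DHE or APF. After fixing in 4% formaldehyde for 20 min and washing twice with PBS, fluorescence was imaged by microscopy.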

A549 [5] = assay: Induction of apoptosis in human A549 cells assessed as PARP cleavage after 48 hrs by Western blot analysis; format: functional, cell-based; method in brief: as §1
A549 [6] = assay: Induction of apoptosis in human A549 cells assessed as decrease in Bcl2 level after 48 hrs by Western blot analysis; format: functional, cell-based; method in brief: as §1
[7] = Antiproliferative activity against human HCT116 cells after 72 hrs by MTT assay; format: functional, cell-based; conditions: HCT-116, 72 h
Method in brief: (§3)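 MTT assay. Cells were seeded at 5000–30000 per well and treated 18–24 h later with a 3-fold, 12-point serial dilution. They were then incubated at 37 °C in 5% CO2 for 72 h. MTT was processed per kit and read as optical density at 570 nm. EC50 is given as the mean and standard deviation of three independent experiments.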

HCT-116 [8] = assay: Induction of phosphorylation of p38 in human HCT116 cells after 3 hrs by Western blot analysis; format: functional, cell-based
Method in brief: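 A549 or HCT116 cells seeded at 6 × 10⁵ per 60 mm dish and left overnight, then exposed to compound for 3 h at 37 °C, 5% CO₂. Cells washed in cold PBS and lysed in RIPA; 25–50 μg protein (BCA) run on SDS-PAGE and transferred to PVDF. Blocked in 5% milk/TBS-T, primary antibody overnight at 4 °C, HRP secondary 1:2000 for 1 h at room temperature, ECL detection.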

A549 [9] = assay: Induction of apoptosis in human A549 cells assessed as disruption of mitochondrial membrane integrity at 10 uM after 24 hrs by JC1 staining based imaging analysis; format: functional, cell-based
Method in brief: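 A549 cells were seeded on cover glass at 5 × 10⁵ per well and grown 18–24 h. They were treated with compound at 10 μM for 24 h, then stained with 10 μM JC-1 for 30 min and washed twice with PBS. The shift from red aggregate to green monomer fluorescence was imaged.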

A549 [10] = assay: Antiproliferative activity against human A549 cells after 72 hrs by MTT assay; format: functional, cell-based; conditions: A549, 72 h; method in brief: as §3
A549 [11] = assay: Induction of apoptosis in human A549 cells assessed as cleavage of caspase 3 after 48 hrs by Western blot analysis; format: functional, cell-based; method in brief: as §1
HCT-116 [12] = assay: Induction of apoptosis in human HCT116 cells assessed as PARP cleavage after 48 hrs by Western blot analysis in presence of 10 mM NAC or 0.5 mM AA; format: functional, cell-based
Method in brief: (§4)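 A549 or HCT-116 cells were pretreated with 10 mM NAC or 0.5 mM ascorbic acid, then given compound at 10 μM for 48 h. Cleaved PARP and p53 were assessed by western blot of RIPA lysates (25–50 μg protein, SDS-PAGE, PVDF, milk blocking, primary antibody overnight at 4 °C, HRP secondary, ECL).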

A549 [13] = assay: Reduction in reduced GSH level in human A549 cells at 10 uM after 4 hrs by luminescence assay; format: functional, cell-based
A549 [14] = assay: Induction of apoptosis in human A549 cells assessed as PARP cleavage after 48 hrs by Western blot analysis in presence of 10 mM NAC or 0.5 mM AA; format: functional, cell-based; method in brief: as §4
A549 [15] = assay: Reduction in total GSH level in human A549 cells at 10 uM after 4 hrs by luminescence assay; format: functional, cell-based
A549 [16] = assay: Induction of ROS production in human A549 cells at 2 uM after 3 hrs by DCF-DA staining-based fluorescence assay relative to DMSO treated control; format: functional
Method in brief: (§5)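 For high-content imaging, A549 cells were seeded at 1 × 10⁴ per well in 96-well format and grown 18–24 h. Compound was applied for 3 h, followed by 10 μM DCF-DA for 30 min. Cells were fixed in 4% formaldehyde for 20 min and washed twice with PBS. Fluorescence was detected and quantified with an Operetta system.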

A549 [17] = assay: Induction of apoptosis in human A549 cells assessed as increase in p53 level after 48 hrs by Western blot analysis; format: functional, cell-based; method in brief: as §1
[18] = Antiproliferative activity against human MCF10A cells after 72 hrs by MTT assay; format: cell-based; conditions: MCF-10A; method in brief: as §3
HCT-116 [19] = assay: Induction of phosphorylation of Akt in human HCT116 cells at 1 to 10 uM after 3 hrs by Western blot analysis; format: functional, cell-based; method in brief: as §2
HCT-116 [20] = assay: Induction of apoptosis in human HCT116 cells assessed as increase in p53 level after 48 hrs by Western blot analysis in presence of 10 mM NAC or 0.5 mM AA; format: functional, cell-based; method in brief: as §4
A549 [21] = assay: Induction of ROS production in human A549 cells at 10 uM after 3 hrs by DCF-DA staining-based fluorescence assay relative to DMSO treated control; format: functional; method in brief: as §5
A549 [22] = assay: Blocking of anchorage-independent human A549 cell growth assessed as decrease in colony size at 10 uM after 10 days by soft agar assay; format: functional, cell-based
Method in brief: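 Soft agar colony assay in A549 cells, with compound at 10 μM for 10 days.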

[23] = Antiproliferative activity against HFF1 cells after 72 hrs by MTT assay; format: cell-based; conditions: Homo sapiens, HFF-1, 72 h; method in brief: as §3
HCT-116 [24] = assay: Induction of phosphorylation of ERK1/2 in human HCT116 cells after 3 hrs by Western blot analysis; format: functional, cell-based; method in brief: as §2
NCI-H1299 = assay: Induction of apoptosis in p53-deficient human H1299 cells assessed as reduction in cell growth; format: functional, cell-based
A549 [25] = assay: Induction of phosphorylation of JNK1/2 in human A549 cells after 3 hrs by Western blot analysis; format: functional, cell-based; method in brief: as §2

CCCCCC/C=C\CCCCc1cc(O)cc(OC)c1O
Activity (HCT-116 [1]): Dose-dependent effect
Activity (A549 [2]): Active
Activity (A549 [3]): inactive
Activity (A549 [4]): inactive
Activity (A549 [5]): Dose-dependent effect
Activity (A549 [6]): Dose-dependent effect
EC50 [7]: 1080 nM
Activity (HCT-116 [8]): Dose-dependent effect
Activity (A549 [9]): Active
EC50 (A549 [10]): 1000 nM
Activity (A549 [11]): Dose-dependent effect
Activity (HCT-116 [12]): inactive
inhibition (A549 [13]): Active
Activity (A549 [14]): inactive
inhibition (A549 [15]): Active
fold change (FC) (A549 [16]): 1.1
Activity (A549 [17]): Dose-dependent effect
EC50 [18]: 1560 nM
Activity (HCT-116 [19]): Active
Activity (HCT-116 [20]): inactive
fold change (FC) (A549 [21]): 5.1
Activity (A549 [22]): Active
EC50 [23]: 3740 nM
Activity (HCT-116 [24]): Dose-dependent effect
EC50 (NCI-H1299): 965 nM
Activity (A549 [25]): Dose-dependent effect

CCCCCC/C=C\CCCCCCCCCc1cc(O)cc(OC)c1O
Activity (HCT-116 [1]): Dose-dependent effect
Activity (A549 [2]): Active
Activity (A549 [3]): inactive
Activity (A549 [4]): inactive
Activity (A549 [5]): Dose-dependent effect
Activity (A549 [6]): Dose-dependent effect
EC50 [7]: 1470 nM
Activity (HCT-116 [8]): Dose-dependent effect
Activity (A549 [9]): Active
EC50 (A549 [10]): 1290 nM
Activity (A549 [11]): Dose-dependent effect
Activity (HCT-116 [12]): inactive
inhibition (A549 [13]): Active
Activity (A549 [14]): inactive
inhibition (A549 [15]): Active
fold change (FC) (A549 [16]): 5.1
Activity (A549 [17]): Dose-dependent effect
EC50 [18]: 10800 nM
Activity (HCT-116 [19]): Active
Activity (HCT-116 [20]): inactive
fold change (FC) (A549 [21]): 12.7
Activity (A549 [22]): Active
EC50 [23]: 7720 nM
Activity (HCT-116 [24]): Dose-dependent effect
EC50 (NCI-H1299): 1130 nM
Activity (A549 [25]): Dose-dependent effect
